Results reported in ChEMBL document CHEMBL4765234 (J Med Chem, 2016).
pEC50, pKi: −log10 of the molar value. Active and inactive are the calls of the source. The calls are words filed in the database; no cut-off is given here.

Tests used:
[1] = target: T1, Peroxisome proliferator-activated receptor alpha (Homo sapiens) (UniProt Q07869); experiment: Displacement of [3H]-[…] from PPARalpha (unknown origin) expressed in baculovirus infected Sf9 insect cells upto 30 uM measured after 10 hrs by microbeta scintillation counting analysis; details: dose microM <=30, time 10.0 hrs
T1 sequence (whole entry): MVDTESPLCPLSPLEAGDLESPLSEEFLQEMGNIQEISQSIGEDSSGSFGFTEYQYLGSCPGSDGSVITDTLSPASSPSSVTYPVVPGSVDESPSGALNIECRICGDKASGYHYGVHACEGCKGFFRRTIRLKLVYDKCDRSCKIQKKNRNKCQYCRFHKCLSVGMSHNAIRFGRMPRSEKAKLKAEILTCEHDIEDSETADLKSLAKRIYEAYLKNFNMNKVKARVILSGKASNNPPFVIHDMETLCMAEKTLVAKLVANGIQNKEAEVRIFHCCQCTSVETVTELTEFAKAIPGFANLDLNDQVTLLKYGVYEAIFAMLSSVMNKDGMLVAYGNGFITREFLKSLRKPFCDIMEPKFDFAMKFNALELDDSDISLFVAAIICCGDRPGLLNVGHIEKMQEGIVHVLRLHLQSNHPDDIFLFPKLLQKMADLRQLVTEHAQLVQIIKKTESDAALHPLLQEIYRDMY
Method in brief: (§1)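 Scintillation proximity assay. Sf9 lysates with baculovirus-expressed PPARα (0.3 μg), PPARδ (0.5 μg) or PPARγ (1.25 μg), each with RXRα, were bound via biotinylated DR2 oligo (0.126 nM) to streptavidin yttrium silicate beads. Buffer was HEPES pH 7.8 with KCl, MgCl2, DTT, CHAPS, 14% glycerol and salmon sperm DNA. A 3H reference agonist ligand was used, with 11 compound concentrations, for 10 h. Nonspecific binding was defined with 10000 nM unlabeled reference. Ki was derived from IC50.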

[2] = target: Free fatty acid receptor 1 (Mus musculus) (UniProt Q76JU9); experiment: Agonist activity at Prolink-tagged mouse GPR40 fused with EA-tagged beta-arrestin expressed in human U2OS cells assessed as induction of beta-arrestin recruitment measured after 90 mins by beta-galactosidase based PathHunter assay relative to control; format: cell-based; details: filed as agonist
Method in brief: (§2)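 PathHunter β-gal complementation. Cells were incubated overnight at 5000/well in medium with 1% heat-inactivated FBS. Compound was added as a 20-point 2-fold series from a top final of 100 μM (1% DMSO) for 90 min at 37 °C, followed by detection reagents and chemiluminescence read after 1 h at rt.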

[3] = Protein binding in plasma (unknown origin) by equilibrium dialysis method; format: ADME, cell-free; details: human, read-out: PPB
Method in brief: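 Plasma protein binding measured by equilibrium dialysis.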

[4] = target: Free fatty acid receptor 1 (Rattus norvegicus) (UniProt Q8K3T4); experiment: Agonist activity at Prolink-tagged rat GPR40 fused with EA-tagged beta-arrestin expressed in human U2OS cells assessed as induction of beta-arrestin recruitment measured after 90 mins by beta-galactosidase based PathHunter assay relative to control; format: cell-based; details: filed as agonist; method in brief: as §2
[5] = target: T2, Free fatty acid receptor 1 (Homo sapiens, UniProt O14842); experiment: Agonist activity at human recombinant full length GPR40 overexpressed in human HEK293 cells assessed as increase in inositol phosphate accumulation in presence of terbium cryptate-labeled anti IP1/d2-labelled IP1 measured after 120 mins by HTRF assay; format: functional, cell-based
Method in brief: (§3)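 HEK293 hGPR40 cells (20K/well) were cultured overnight, washed, and held in IP1 stimulation buffer. IP-1 was measured by competitive HTRF immunoassay with terbium cryptate anti-IP1 mAb and d2-labelled IP1.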

[6] = target: T2, Free fatty acid receptor 1; experiment: Agonist activity at human recombinant full length GPR40 overexpressed in human HEK293 cells assessed as increase in intracellular calcium level measured over 3 mins by calcium 4 dye based FLIPR assay relative to 100 uM linoleic acid; format: functional, cell-based; details: filed as agonist
Method in brief: (§4)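 HEK293 cells overexpressing hGPR40 (25K/well) were cultured overnight in DMEM/F12 with 0.2% FBS and geneticin. Compound was tested at 40 μM–0.1 nM final (20-point, 1% DMSO), and FLIPR fluorescence was read over 3 min.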

[7] = target: T2, Free fatty acid receptor 1; experiment: Agonist activity at human recombinant full-length Prolink-tagged GPR40 fused with EA-tagged beta-arrestin expressed in human HEK293 cells assessed as induction of beta-arrestin recruitment measured after 90 mins by beta-galactosidase based PathHunter assay relative to control; format: cell-based; details: filed as agonist; method in brief: as §2
[8] = target: T2, Free fatty acid receptor 1; experiment: Displacement of [3H]-TAK-875 from human recombinant full-length GPR40 expressed in human HEK293 cell membrane incubated for 2 hrs by solid scintillation counting method; format: cell membranes
[9] = target: T2, Free fatty acid receptor 1; experiment: Agonist activity at human recombinant full length GPR40 overexpressed in human HEK293 cells assessed as increase in inositol phosphate accumulation in presence of terbium cryptate-labeled anti IP1/d2-labelled IP1 measured after 120 mins by HTRF assay relative to AMG837; format: functional, cell-based; details: filed as agonist; method in brief: as §3
[10] = target: Free fatty acid receptor 1 (Rattus norvegicus, UniProt Q8K3T4); experiment: Agonist activity at Prolink-tagged rat GPR40 fused with EA-tagged beta-arrestin expressed in human U2OS cells assessed as induction of beta-arrestin recruitment measured after 90 mins by beta-galactosidase based PathHunter assay; format: cell-based; method in brief: as §2
[11] = target: Free fatty acid receptor 1 (Mus musculus, UniProt Q76JU9); experiment: Agonist activity at Prolink-tagged mouse GPR40 fused with EA-tagged beta-arrestin expressed in human U2OS cells assessed as induction of beta-arrestin recruitment measured after 90 mins by beta-galactosidase based PathHunter assay; format: cell-based; method in brief: as §2
[12] = target: T2, Free fatty acid receptor 1; experiment: Agonist activity at human recombinant full length GPR40 overexpressed in human HEK293 cells assessed as increase in intracellular calcium level measured over 3 mins by calcium 4 dye based FLIPR assay; format: functional, cell-based; method in brief: as §4
[13] = target: T3, Peroxisome proliferator-activated receptor delta (Homo sapiens) (UniProt Q03181); experiment: Displacement of [3H]-[…] from PPARdelta (unknown origin) expressed in baculovirus infected Sf9 insect cells upto 30 uM measured after 10 hrs by microbeta scintillation counting analysis; details: dose microM <=30, time 10.0 hrs; method in brief: as §1
T3 sequence (whole entry): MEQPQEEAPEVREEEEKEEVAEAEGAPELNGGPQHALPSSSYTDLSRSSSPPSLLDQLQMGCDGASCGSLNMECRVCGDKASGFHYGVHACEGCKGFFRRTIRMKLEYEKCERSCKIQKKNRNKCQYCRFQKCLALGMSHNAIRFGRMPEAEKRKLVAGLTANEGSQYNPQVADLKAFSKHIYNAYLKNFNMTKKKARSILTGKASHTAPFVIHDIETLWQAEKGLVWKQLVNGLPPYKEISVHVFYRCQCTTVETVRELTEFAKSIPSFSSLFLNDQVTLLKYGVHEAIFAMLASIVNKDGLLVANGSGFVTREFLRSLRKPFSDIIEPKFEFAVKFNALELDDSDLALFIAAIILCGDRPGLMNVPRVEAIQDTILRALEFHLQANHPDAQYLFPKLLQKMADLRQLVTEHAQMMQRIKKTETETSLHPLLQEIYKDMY

[14] = target: T4, Peroxisome proliferator-activated receptor gamma (Homo sapiens) (UniProt P37231); experiment: Displacement of [3H]-[…] from PPARgamma (unknown origin) expressed in baculovirus infected Sf9 insect cells upto 30 uM measured after 10 hrs by microbeta scintillation counting analysis; details: dose microM <=30, time 10.0 hrs; method in brief: as §1
T4 sequence (whole entry): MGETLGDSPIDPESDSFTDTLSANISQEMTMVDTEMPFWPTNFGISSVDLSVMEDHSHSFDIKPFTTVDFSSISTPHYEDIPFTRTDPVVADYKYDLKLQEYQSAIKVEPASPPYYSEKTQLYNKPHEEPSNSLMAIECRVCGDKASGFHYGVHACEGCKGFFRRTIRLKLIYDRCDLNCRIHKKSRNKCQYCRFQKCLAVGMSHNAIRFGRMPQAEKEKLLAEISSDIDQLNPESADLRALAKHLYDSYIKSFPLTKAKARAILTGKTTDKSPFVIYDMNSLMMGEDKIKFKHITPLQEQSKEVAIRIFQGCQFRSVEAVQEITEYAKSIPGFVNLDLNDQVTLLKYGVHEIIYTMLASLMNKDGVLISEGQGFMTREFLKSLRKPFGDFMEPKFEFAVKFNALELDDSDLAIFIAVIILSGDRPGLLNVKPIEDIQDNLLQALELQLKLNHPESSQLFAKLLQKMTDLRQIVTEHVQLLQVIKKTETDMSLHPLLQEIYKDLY

[15] = target: T2, Free fatty acid receptor 1; experiment: Agonist activity at human recombinant full-length Prolink-tagged GPR40 fused with EA-tagged beta-arrestin expressed in human HEK293 cells assessed as induction of beta-arrestin recruitment measured after 90 mins by beta-galactosidase based PathHunter assay; format: cell-based; method in brief: as §2

Chain of Free fatty acid receptor 1 (Rattus norvegicus, UniProt Q8K3T4) (Q8K3T4 whole entry, the tested form may be a part): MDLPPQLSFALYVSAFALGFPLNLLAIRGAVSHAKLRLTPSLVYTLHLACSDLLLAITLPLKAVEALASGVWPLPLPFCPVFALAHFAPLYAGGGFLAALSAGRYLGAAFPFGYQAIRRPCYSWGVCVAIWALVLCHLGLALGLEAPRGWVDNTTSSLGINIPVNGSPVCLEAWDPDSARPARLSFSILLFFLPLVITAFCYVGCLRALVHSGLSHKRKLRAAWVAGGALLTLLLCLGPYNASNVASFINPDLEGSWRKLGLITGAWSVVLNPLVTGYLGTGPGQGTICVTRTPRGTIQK
Chain of Free fatty acid receptor 1 (Rattus norvegicus) (Q8K3T4 whole entry, the tested form may be a part): as above
Chain of Free fatty acid receptor 1 (Mus musculus) (Q76JU9 whole entry, the tested form may be a part): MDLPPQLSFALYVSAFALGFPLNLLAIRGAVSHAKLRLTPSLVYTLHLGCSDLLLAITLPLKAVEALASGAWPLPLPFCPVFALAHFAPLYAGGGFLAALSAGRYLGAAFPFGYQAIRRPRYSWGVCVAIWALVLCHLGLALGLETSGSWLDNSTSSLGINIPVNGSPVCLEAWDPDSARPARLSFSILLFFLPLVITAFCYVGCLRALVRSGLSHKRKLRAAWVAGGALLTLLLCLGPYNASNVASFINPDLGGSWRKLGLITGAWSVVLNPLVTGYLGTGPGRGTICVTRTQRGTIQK
Chain of Free fatty acid receptor 1 (Mus musculus, UniProt Q76JU9) (Q76JU9 whole entry, the tested form may be a part): as above
T2 sequence (O14842 whole entry): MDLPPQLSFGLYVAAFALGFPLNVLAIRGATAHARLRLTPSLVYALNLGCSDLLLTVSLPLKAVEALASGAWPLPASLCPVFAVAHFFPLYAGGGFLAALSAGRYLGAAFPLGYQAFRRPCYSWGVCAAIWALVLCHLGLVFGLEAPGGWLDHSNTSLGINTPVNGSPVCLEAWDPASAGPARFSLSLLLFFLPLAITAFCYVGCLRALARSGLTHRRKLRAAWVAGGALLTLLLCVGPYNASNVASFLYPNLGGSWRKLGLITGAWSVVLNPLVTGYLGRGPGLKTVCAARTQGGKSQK

SMILES | Activity [1] | Emax [2] | fraction unbound [3] | Emax [4] | pEC50 [5] | Emax [6] | Emax [7] | pKi [8] | Emax [9] | pEC50 [10] | pEC50 [11] | pEC50 [12] | Activity [13] | Activity [14] | pEC50 [15]
CC#C[C@H](CC(=O)O)c1ccc(OCc2ccc(CN3CCC4(C=Cc5ccccc54)CC3)cc2)cc1F | inactive | 113% | < 0.01 | 112% | 6.72 | 61% | 102% | 6.39 | 160% | 6.38 | 6.92 | 6.36 | inactive | inactive | 6.17
CC#C[C@@H](CC(=O)O)c1ccc(OCc2ccc(CN3CCC4(CC3)CN(c3ccccc3)c3ccccc34)cc2)cc1 | inactive | 130% | < 0.01 | 132% | 8.68 | 53% | 116% | 8.82 | 226% | 9.08 | 9.21 | 7.68 | inactive | inactive | 8.82
CC#C[C@@H](CC(=O)O)c1ccc(OCc2ccc(CN3CCC4(CC3)CN(C(C)C)c3ccccc34)cc2)cc1 | inactive | 143% | < 0.01 | 139% | 7.96 | 46% | 133% | 8.39 | 343% | 8.68 | 8.92 | 7.62 | inactive | inactive | 8.09
CC#C[C@@H](CC(=O)O)c1ccc(OCc2ccc(CN3CCC4(CC3)CN(C)c3ccc(C)cc34)cc2)cc1 | inactive | 145% | < 0.01 | 138% | 8.46 | 60% | 121% | 7.85 | 231% | 8.34 | 8.70 | 7.21 | inactive | inactive | 7.60
CC#C[C@@H](CC(=O)O)c1ccc(OCc2ccc(CN3CCC4(C=Cc5ccccc54)CC3)c(F)c2)cc1 | inactive | 148% | < 0.01 | 145% | 8.64 | 51% | 135% | 8.40 | 210% | 8.89 | 8.92 | 7.77 | inactive | inactive | 8.03
CC#C[C@@H](CC(=O)O)c1ccc(OCc2nc(C)c(CN3CCC4(C=Cc5ccccc54)CC3)s2)cc1 | inactive | 118% | < 0.01 | 112% | 8.00 | 62% | 114% | 7.23 | 112% | 7.77 | 8.42 | 7.96 | inactive | inactive | 7.24
CC#C[C@@H](CC(=O)O)c1ccc(OCc2ccc(CN3CCC4(CC3)CN(C)c3c(Cl)cccc34)cc2)cc1 | inactive | 141% | < 0.01 | 138% | 7.96 | 42% | 147% | 8.46 | 378% | 9.05 | 9.23 | 7.77 | inactive | inactive | 8.48
